The values below come from ChEMBL document CHEMBL4665734, “Optimization of globomycin analogs as novel gram-negative antibiotics” (Bioorg Med Chem Lett, 2020).

Values after ≈ are worked out from the molar mass of the structure shown. Active and inactive are the calls of the source. Starred links: 1 amine or outer side, 2 acyl side, 3 side chain; linkers in the order of their positions; H or OH if unused. Non-standard residues stand in square brackets, D forms with d. Residues, ends and D or L forms follow the SMILES beside them. *: point of attachment. X6 = C[C@H](CO[C@H](CC1C[C@H]2CC[C@@H](C1)C2)[C@@H](C)C(=O)[*:2])N[*:1]; X1 = CCCCCC[C@@H](OC[C@@H](C)N[*:1])[C@@H](C)C(=O)[*:2]; X9 = CCCCCC[C@@H](OCCN[*:1])[C@@H](C)C(=O)[*:2]; Cyclobutyl(trans-3-NH2) = N[C@H]1C[C@H](*)C1; Gly(cHept) = N[C@H](C(=O)O)C1CCCCCC1; aThr = C[C@H](O)[C@H](N)C(=O)O; NMeL = CN[C@@H](CC(C)C)C(=O)O; Chg = N[C@H](C(=O)O)C1CCCCC1; NMeNva = CCC[C@H](NC)C(=O)O; X2 = NC[C@H]1C[C@H](*)C1; Dap = NC[C@H](N)C(=O)O A value given as a limit tells only on which side of the number the result lay.

In one data set the test system is Escherichia coli CFT073. The data set is described as follows: Inhibition of LspA in wild type Escherichia coli CFT073 assessed as inhibition of bacterial growth. The method in brief: (§1)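 Read-out is the minimum inhibitory concentration, reported in µM.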
A short description of data set [1]: Clearance in rat liver microsomes. Format: ADME, Microsome. Put shortly: (§2)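 Intrinsic clearance in rat or mouse liver microsomes, expressed in mL/min/kg.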
In general terms: Liver microsomes are vesicles of endoplasmic reticulum, rich in cytochrome P450 enzymes.

The subject of a further data set is Enterobacter cloacae. The data set is described as follows: Inhibition of LspA in Enterobacter cloacae assessed as inhibition of bacterial growth.
Data set [2] is described as follows: Stability of the compound in human plasma assessed as parent compound remaining after 24 hrs. It is filed as ADME, cell-free. The settings on record: read-out: Stabilty. The method in brief:
(§3)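 Test compound incubated for 24 hour in human, rat or mouse plasma. Stability is reported as the percentage of parent compound remaining.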

The test system of data set [3] is Escherichia coli. The experiment in a line: Inhibition of LspA in Escherichia coli CFT073imp4213 harboring outer membrane-permeable mutant assessed as inhibition of bacterial growth. Put shortly:
as §1

Data set [4] in a line: Protein binding in mouse plasma. Format: ADME, cell-free. The settings on record: for fraction unbound: read-out: PPB (converted).
A short description of data set [5]: Clearance in mouse liver microsomes. It is filed as ADME, Microsome. The method in brief: as §2
Data set [6] can be described thus: Half life in iv dosed mouse. It is filed as ADME, organism-based. The settings on record: in vivo.
A short description of data set [7]: Protein binding in rat plasma. It is filed as ADME, cell-free. Particulars: for fraction unbound: read-out: PPB (converted).
Data set [8] is described as follows: Clearance in iv dosed mouse. It is filed as ADME, organism-based. The settings on record: in vivo.
Data set [9] in a line: Stability of the compound in mouse plasma assessed as parent compound remaining after 24 hrs. Particulars: read-out: Stabilty. It is filed as ADME, cell-free. The method in brief:
as §3

The next data set has as its system Acinetobacter baumannii. The experiment in a line: Inhibition of LspA in Acinetobacter baumannii assessed as inhibition of bacterial growth.
In a further data set the test system is Pseudomonas aeruginosa. The data set is described as follows: Inhibition of LspA in Pseudomonas aeruginosa assessed as inhibition of bacterial growth.
For a further data set, the system named is Klebsiella pneumoniae. The experiment in a line: Inhibition of LspA in Klebsiella pneumoniae assessed as inhibition of bacterial growth.
A short description of data set [10]: Stability in mouse plasma assessed as esterase-mediated compound hydrolysis by measuring parent compound remaining after 6 hrs. Format: ADME, cell-free. The settings on record: read-out: Stabilty. The method in brief: (§4)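 Test compound incubated for 6 hour in human or mouse plasma. Stability is reported as the percentage of parent compound remaining.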
Another data set has as its system Jurkat. The data set is described as follows: Cytotoxicity against human Jurkat cells. Format: cell-based. The method in brief:
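Jurkat cell growth assay. Result reported as antiproliferative EC50.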

A short description of data set [11]: Lipophilicity, logD of the compound at pH 7.4. The settings on record: buffer, pH 7.4, logD.
Data set [12] can be described thus: Stability of the compound in rat plasma assessed as parent compound remaining after 24 hrs. Format: ADME, cell-free. Particulars: read-out: Stabilty. Put shortly:
as §3

Data set [13] can be described thus: Growth inhibition of Staphylococcus aureus USA300.
A short description of data set [14]: Stability of the compound in mouse plasma assessed as parent compound remaining after 6 hrs. Format: ADME, cell-free. The settings on record: read-out: Stabilty. The method in brief: as §4
Data set [15] in a line: Stability of the compound in human plasma assessed as parent compound remaining after 6 hrs. Particulars: read-out: Stabilty. Format: ADME, cell-free. The method in brief: as §4
Data set [16] in a line: Half life in iv dosed rat. Format: ADME, organism-based. Particulars: in vivo.
Data set [17] is described as follows: Clearance in iv dosed rat. It is filed as ADME, organism-based. Particulars: in vivo.
A short description of data set [18]: Drug concentration in blood of iv dosed mouse infected with Escherichia coli 25922 infused for 20 hrs. Format: ADME, organism-based. The settings on record: read-out: Ct. The method in brief: (§5)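 Neutropenic mouse thigh model infected with E. coli 25922. Compound given by IV infusion over 20 hour. Average blood concentration was measured during the infusion, and thigh CFU was compared with vehicle-treated animals.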

A short description of data set [19]: Unbound drug concentration in plasma of iv dosed mouse infected with Escherichia coli 25922. It is filed as ADME, organism-based. Particulars: in vivo. Put shortly: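 Same infected neutropenic mouse thigh model (E. coli 25922, 20 hour IV infusion). Unbound concentration was derived from the average blood concentration and the free fraction in mouse plasma.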

Data set [20] relates to Escherichia coli. The experiment in a line: In vivo inhibition of LspA in Escherichia coli 25922 infected in iv infused mouse neutropenic thigh infection model assessed as reduction in CFU infused for 20 hrs. Format: functional, organism-based. Particulars: ATCC 25922. Put shortly: as §5
Data set [21] concerns Escherichia coli ATCC 25922. The data set is described as follows: Inhibition of LspA in wild type Escherichia coli 25922 assessed as inhibition of bacterial growth. Put shortly:
as §1

The nature of data set [22]: Protein binding in plasma of iv dosed mouse infected with Escherichia coli 25922 assessed as free fraction. It is filed as ADME, organism-based.

A word on the half-life: it is the time needed for the level to fall by half in the phase considered. Lower therefore signals rapid decline. What is called clearance is the volume of plasma or blood freed of the substance per unit of time. A high value points to efficient removal. Broadly, the EC50 is the concentration giving half of the maximal effect. Low values mean greater potency, high ones weaker potency. A word on the logD: it is lipophilicity at a set pH, counting ionised and neutral species. For `CCCCCC[C@H]1OC(=O)CNC(=O)[C@H]([C@H](C)O)NC(=O)[C@H](CO)NC(=O)[C@H]([C@H](C)CC)NC(=O)[C@H](CC(C)C)N(C)C(=O)[C@@H]1C`, the MIC in the data set on Escherichia coli CFT073 was 44 µM (≈ 28.9 µg/mL); in the data set on Enterobacter cloacae, 100 µM (≈ 65.6 µg/mL); in the data set with Escherichia coli [3], 0.25 µM (≈ 0.164 µg/mL); in the data set on Acinetobacter baumannii, > 100 µM; in the data set on Pseudomonas aeruginosa it was > 100 µM; in the data set on Klebsiella pneumoniae, > 100 µM. The MIC in data set [13] is > 100 µM. The values for the CLhep predicted in data set [1] and in data set [5] were 37 mL/min/kg and 81 mL/min/kg, respectively. The remaining at 24 h in [2] was determined as 100%; in data set [9], 2%; in data set [12], 1%. For the same molecule, the Stabilty result in data set [4] and in data set [7] was “Unstable” each time. In addition, the half-life in [6] was 0.3 h. For the same molecule, in [8], the clearance was 286 mL/min/kg. Further, the remaining at 6 h in data set [10] was 49%. Further, the concentration giving a half-maximal response (EC50) in the data set on Jurkat is > 50 µM. This molecule also yielded a logD in data set [11] of 3.1.
`CCCCCC[C@H]1OCCNC(=O)[C@H]([C@H](C)O)NC(=O)[C@H](CN)NC(=O)[C@H](C2CCCCC2)NC(=O)[C@H](CC(C)C)N(C)C(=O)[C@@H]1C` (cyclo([Chg][Dap][aThr][X9][NMeL])): the results for the remaining at 6 h in data set [14] and in [15] were 96% and 99%, respectively. The MIC in the data set on Escherichia coli CFT073 came out at 8.7 µM (≈ 5.8 µg/mL); with Escherichia coli [3] it was 0.14 µM (≈ 0.0934 µg/mL); in data set [13], 100 µM (≈ 66.7 µg/mL).
Turning to `CCC[C@H]1C(=O)N[C@@H](C2CCCCCC2)C(=O)N[C@@H](CN)C(=O)N[C@@H](CO[C@H]2C[C@H](N)C2)C(=O)N[C@H](C)CO[C@H](CC2C[C@H]3CC[C@@H](C2)C3)[C@@H](C)C(=O)N1C` (stereo partly drawn) (cyclo([Dap]S(Cyclobutyl(trans-3-NH2))[X6][NMeNva][Gly(cHept)])), the MIC in the data set with Escherichia coli CFT073 was determined as 0.78 µM (≈ 0.604 µg/mL); in the data set with Enterobacter cloacae, 3.1 µM (≈ 2.4 µg/mL); with Acinetobacter baumannii it was 25 µM (≈ 19.4 µg/mL); with Pseudomonas aeruginosa, 100 µM (≈ 77.4 µg/mL); in the data set on Klebsiella pneumoniae it was 8.8 µM (≈ 6.81 µg/mL); in data set [13], 50 µM (≈ 38.7 µg/mL). In addition, the CLhep predicted in data set [1] is 21 mL/min/kg; in data set [5], 41 mL/min/kg. Further, the remaining at 24 h in [2] was found to be 99%; in data set [9], 95%; in data set [12], 94%. For the same molecule, the values for the fraction unbound in data set [4] and in data set [7] were 0.003 and 0.026, respectively. Also, the half-life is 2.1 h in data set [6] and 5.8 h in [16]. In addition, the results for the clearance in [8] and in data set [17] were 17 mL/min/kg and 15 mL/min/kg, respectively. The half-maximal effective concentration (EC50) in the data set with Jurkat was > 100 µM. Further, the pH-dependent lipophilicity (logD) in [11] came to 1.7.
As to `CCCCCC[C@H]1OC[C@@H](C)NC(=O)[C@H](CO[C@H]2C[C@H](CN)C2)NC(=O)[C@H](CN)NC(=O)[C@H](C2CCCCCC2)NC(=O)[C@H](CCC)N(C)C(=O)[C@@H]1C` (cyclo([Dap]S(X2)[X1][NMeNva][Gly(cHept)])), the MIC in the data set with Escherichia coli CFT073 turned out to be 3.1 µM (≈ 2.33 µg/mL); in the data set on Enterobacter cloacae, 6.3 µM (≈ 4.73 µg/mL); in the data set on Escherichia coli [3] it was 0.048 µM (≈ 0.036 µg/mL); with Acinetobacter baumannii it was 18 µM (≈ 13.5 µg/mL); with Pseudomonas aeruginosa it was 100 µM (≈ 75 µg/mL); in the data set with Klebsiella pneumoniae, 18 µM (≈ 13.5 µg/mL). Further, the figures for the MIC in [21] and in [13] were 3.1 µM (≈ 2.33 µg/mL) and 50 µM (≈ 37.5 µg/mL), respectively. For the same molecule, the CLhep predicted in data set [1] is 20 mL/min/kg; in data set [5] it was 43 mL/min/kg. In addition, the values for the remaining at 24 h in data set [2], in [9] and in data set [12] were 98%, 101% and 96%, respectively. Also, the fraction unbound in [4] was 0.011; in data set [7] it was 0.033; in data set [22], 0.011. The half-life in data set [6] was 4 h. This molecule also returned a clearance in [8] of 2.9 mL/min/kg. Further, the concentration at 20 h in [18] came out at 27 µM. The “Cp(f)” value in [19] amounted to 0.3 µM. In addition, the outcome in the data set with Escherichia coli [20] was inactive. Further, the EC50 in the data set with Jurkat was > 100 µM. Moreover, the logD in [11] worked out at 1.6.
